# According to ChEMBL document CHEMBL3400122, “8-(3-chloro-4-methoxybenzyl)-8H-pyrido[2,3-d]pyrimidin-7-one derivatives as potent and selective phosphodiesterase 5 inhibitors” (Bioorg Med Chem Lett, 2015):
# Tests used:
# [1] = Selectivity for bovine retina PDE6 to canine lung PDE5
# [2] = target: cGMP-specific 3',5'-cyclic phosphodiesterase (Canis lupus familiaris, UniProt O77746); test: Inhibition of canine lung PDE5 using [3H]cGMP incubated for 30 mins by scintillation analysis
# How it was run: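 Radiolabeled nucleotide method using PDE5 isolated from canine lung. Started with [³H]cGMP plus unlabeled cGMP, 37 °C for 30 min, stopped by boiling 1.5 min. Crotalus atrox venom step at 37 °C for 30 min, column separation, eluate counted by scintillation.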
# [3] = test system: Corpus cavernosum; test: Relaxation effect on phenylephrine-induced contractile response in isolated rabbit corpus cavernosum; format: functional; details: Oryctolagus cuniculus
# How it was run: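 Isolated rabbit corpus cavernosum strips in organ baths. High-KCl (120 mM) PSS contraction checked twice, then phenylephrine (5 × 10⁻⁶ M) gave a tonic contraction. Once stable, test compound (10⁻¹⁰–10⁻⁶ M) or vehicle added at 30 min intervals. EC30 derived from the logarithmic concentration–inhibition curve.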
Selectivity ratio [1],IC50 [2] [nM],Ratio IC50 [1],Structure (SMILES),EC30 [3] [nM]
1600,0.98,–,COc1ccc(Cn2c(=O)cc(CCN3CCOCC3)c3cnc(N4CCC[C@H]4CO)nc32)cc1Cl,8.6
–,5.2,–,COc1ccc(CNc2nc(N3CCC[C@H]3CO)ncc2C(C)=O)cc1Cl,–
–,7.2,–,COc1ccc(Cn2c(=O)cc(-c3nccn3C)c3cnc(N4CCC[C@H]4CO)nc32)cc1Cl,–
–,33,–,COc1ccc(CNc2nc(N3CCC[C@H]3CO)ncc2C=O)cc1Cl,–
–,12,–,COc1ccc(CNc2nc(N3CCC[C@H]3CO)ncc2C(=O)c2ccccn2)cc1Cl,–
1900,1.7,–,COc1ccc(Cn2c(=O)cc(-c3ccccn3)c3cnc(N4CCC[C@H]4CO)nc32)cc1Cl,–
850,3.3,–,COc1ccc(Cn2c(=O)ccc3cnc(N4CCC[C@H]4CO)nc32)cc1Cl,2.2
–,0.21,5700,COc1ccc(CNc2nc(N3CCC[C@H]3CO)ncc2C(=O)c2cc(OC)c(OC)c(OC)c2)cc1Cl,> 100
–,12,–,COc1ccc(CNc2nc(N3CCC[C@H]3CO)ncc2C(=O)c2nccn2C)cc1Cl,–
2300,0.86,–,COc1ccc(Cn2c(=O)cc(C)c3cnc(N4CCC[C@H]4CO)nc32)cc1Cl,0.85
–,–,–,CCCc1nn(C)c2c(=O)[nH]c(-c3cc(S(=O)(=O)N4CCN(C)CC4)ccc3OCC)nc12 [SILDENAFIL],8.7
–,2.9,–,COc1ccc(CNc2nc(N3CCC[C@H]3CO)ncc2C(=O)CCN2CCOCC2)cc1Cl,–
